# ChEMBL document CHEMBL5649170, “Sustained microglial depletion with CSF1R inhibitor impairs parenchymal plaque development in an Alzheimer's disease model” (Nat Commun, 2019)
# Activity calls are given as the source filed them. The rule behind the calls is not given here.
# Columns and labels:
# [1] = biological target: Receptor-type tyrosine-protein kinase FLT3 (Homo sapiens, UniProt P36888); assay: Inhibition of FLT3 (unknown origin)
# [2] = biological target: ALK tyrosine kinase receptor (Homo sapiens, UniProt Q9UM73); assay: Inhibition of ALK (unknown origin)
# Sequence of ALK tyrosine kinase receptor (Q9UM73 whole entry): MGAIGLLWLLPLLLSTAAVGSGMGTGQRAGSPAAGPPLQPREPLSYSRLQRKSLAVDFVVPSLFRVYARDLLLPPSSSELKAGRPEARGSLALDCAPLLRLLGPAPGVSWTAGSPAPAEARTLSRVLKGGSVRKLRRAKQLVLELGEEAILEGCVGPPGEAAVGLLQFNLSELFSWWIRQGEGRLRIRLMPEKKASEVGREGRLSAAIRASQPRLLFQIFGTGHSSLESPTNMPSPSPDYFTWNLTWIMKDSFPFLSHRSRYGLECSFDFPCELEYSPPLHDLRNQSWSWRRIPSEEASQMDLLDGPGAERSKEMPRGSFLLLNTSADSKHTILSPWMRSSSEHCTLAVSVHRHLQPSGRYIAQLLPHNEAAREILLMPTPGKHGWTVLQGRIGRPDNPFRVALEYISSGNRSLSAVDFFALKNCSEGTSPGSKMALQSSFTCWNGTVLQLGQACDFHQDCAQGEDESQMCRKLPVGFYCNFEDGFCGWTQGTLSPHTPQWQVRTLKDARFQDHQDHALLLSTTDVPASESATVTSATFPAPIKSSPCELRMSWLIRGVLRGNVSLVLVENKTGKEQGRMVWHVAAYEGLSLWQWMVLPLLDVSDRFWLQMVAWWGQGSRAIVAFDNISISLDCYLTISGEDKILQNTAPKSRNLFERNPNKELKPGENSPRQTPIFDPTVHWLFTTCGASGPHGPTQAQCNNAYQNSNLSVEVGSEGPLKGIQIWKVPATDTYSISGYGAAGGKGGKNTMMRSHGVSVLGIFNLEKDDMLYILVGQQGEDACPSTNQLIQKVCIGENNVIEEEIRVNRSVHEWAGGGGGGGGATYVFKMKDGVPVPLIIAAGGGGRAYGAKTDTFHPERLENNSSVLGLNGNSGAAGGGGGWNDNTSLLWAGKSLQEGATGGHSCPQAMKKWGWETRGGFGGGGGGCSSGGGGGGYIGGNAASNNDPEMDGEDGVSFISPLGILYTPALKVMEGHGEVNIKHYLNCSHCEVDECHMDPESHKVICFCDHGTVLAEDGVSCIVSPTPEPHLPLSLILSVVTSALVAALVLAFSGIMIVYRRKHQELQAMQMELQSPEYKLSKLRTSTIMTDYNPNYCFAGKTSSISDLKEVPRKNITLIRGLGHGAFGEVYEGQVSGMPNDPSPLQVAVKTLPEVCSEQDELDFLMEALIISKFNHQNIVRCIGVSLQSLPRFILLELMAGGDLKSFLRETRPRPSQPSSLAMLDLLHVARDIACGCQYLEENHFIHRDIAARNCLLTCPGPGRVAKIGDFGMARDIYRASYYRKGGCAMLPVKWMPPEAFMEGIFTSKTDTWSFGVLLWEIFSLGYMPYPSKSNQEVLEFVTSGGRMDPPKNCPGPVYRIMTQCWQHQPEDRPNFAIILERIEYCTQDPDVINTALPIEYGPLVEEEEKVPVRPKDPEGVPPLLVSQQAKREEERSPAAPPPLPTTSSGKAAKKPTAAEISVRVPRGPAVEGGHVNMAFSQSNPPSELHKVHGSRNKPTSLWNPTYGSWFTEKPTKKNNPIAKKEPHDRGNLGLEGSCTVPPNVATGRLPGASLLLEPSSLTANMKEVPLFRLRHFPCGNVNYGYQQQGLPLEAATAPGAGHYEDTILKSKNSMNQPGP
# [3] = biological target: Calcium/calmodulin-dependent protein kinase type 1D (Homo sapiens, UniProt Q8IU85); assay: Inhibition of CAMK1D (unknown origin)
# Sequence of Calcium/calmodulin-dependent protein kinase type 1D (Q8IU85 whole entry): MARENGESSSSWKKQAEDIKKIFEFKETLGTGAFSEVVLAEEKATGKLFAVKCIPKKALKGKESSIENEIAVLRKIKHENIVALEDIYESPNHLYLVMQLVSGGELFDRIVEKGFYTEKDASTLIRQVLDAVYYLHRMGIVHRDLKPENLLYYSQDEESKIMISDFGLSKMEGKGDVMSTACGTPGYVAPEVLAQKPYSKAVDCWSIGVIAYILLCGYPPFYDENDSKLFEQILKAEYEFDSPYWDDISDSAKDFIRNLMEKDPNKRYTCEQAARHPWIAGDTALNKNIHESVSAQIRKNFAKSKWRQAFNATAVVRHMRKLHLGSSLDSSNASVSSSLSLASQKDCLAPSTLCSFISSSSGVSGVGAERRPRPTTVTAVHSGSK
# [4] = biological target: Ephrin type-A receptor 3 (Homo sapiens, UniProt P29320); assay: Inhibition of EPHA3 (unknown origin)
# Sequence of Ephrin type-A receptor 3 (P29320 whole entry): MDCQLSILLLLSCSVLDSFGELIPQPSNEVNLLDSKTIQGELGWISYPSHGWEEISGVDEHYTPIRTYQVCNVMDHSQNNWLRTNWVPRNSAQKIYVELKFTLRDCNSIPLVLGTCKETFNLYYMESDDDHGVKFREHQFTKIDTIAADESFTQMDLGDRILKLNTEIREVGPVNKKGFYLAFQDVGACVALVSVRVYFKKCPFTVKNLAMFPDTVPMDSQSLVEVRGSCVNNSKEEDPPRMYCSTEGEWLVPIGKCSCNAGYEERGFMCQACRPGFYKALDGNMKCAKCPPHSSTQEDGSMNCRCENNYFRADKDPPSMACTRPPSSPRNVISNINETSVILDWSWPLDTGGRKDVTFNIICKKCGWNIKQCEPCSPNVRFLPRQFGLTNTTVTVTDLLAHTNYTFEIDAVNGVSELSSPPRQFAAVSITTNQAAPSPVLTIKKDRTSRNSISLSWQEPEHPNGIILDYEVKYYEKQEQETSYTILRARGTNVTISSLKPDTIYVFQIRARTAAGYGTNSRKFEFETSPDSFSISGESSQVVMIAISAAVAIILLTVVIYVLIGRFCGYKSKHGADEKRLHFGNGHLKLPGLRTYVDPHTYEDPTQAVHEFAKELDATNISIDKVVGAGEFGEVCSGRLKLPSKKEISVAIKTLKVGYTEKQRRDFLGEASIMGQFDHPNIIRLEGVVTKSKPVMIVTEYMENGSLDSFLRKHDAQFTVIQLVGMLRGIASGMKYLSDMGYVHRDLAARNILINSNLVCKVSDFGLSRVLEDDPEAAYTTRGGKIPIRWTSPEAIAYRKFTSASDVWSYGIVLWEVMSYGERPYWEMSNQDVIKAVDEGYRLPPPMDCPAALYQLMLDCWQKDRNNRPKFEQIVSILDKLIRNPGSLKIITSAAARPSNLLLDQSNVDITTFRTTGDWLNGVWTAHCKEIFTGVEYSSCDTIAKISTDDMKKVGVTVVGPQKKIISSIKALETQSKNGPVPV
# [5] = biological target: Receptor tyrosine-protein kinase erbB-4 (Homo sapiens, UniProt Q15303); assay: Inhibition of ERBB4 (unknown origin)
# [6] = biological target: Protein kinase C zeta type (Homo sapiens, UniProt Q05513); assay: Inhibition of PRKCZ (unknown origin)
# Sequence of Protein kinase C zeta type (Q05513 whole entry): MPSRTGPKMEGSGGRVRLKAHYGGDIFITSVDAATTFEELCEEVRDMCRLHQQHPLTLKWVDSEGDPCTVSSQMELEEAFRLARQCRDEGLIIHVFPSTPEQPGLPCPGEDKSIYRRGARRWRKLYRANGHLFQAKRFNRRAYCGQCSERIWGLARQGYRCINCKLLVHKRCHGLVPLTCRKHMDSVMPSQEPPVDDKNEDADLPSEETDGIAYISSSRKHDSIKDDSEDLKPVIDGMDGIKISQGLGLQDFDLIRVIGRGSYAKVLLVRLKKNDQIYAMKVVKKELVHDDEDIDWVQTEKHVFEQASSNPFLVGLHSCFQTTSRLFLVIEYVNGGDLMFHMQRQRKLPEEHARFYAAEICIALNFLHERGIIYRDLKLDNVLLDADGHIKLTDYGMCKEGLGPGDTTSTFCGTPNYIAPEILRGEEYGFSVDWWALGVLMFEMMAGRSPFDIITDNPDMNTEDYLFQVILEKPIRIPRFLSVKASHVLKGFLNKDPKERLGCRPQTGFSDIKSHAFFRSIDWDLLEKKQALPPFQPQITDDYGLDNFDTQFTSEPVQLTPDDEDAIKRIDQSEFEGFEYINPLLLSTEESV
# [7] = biological target: Ribosomal protein S6 kinase alpha-3 (Homo sapiens, UniProt P51812); assay: Inhibition of RPS6KA3 (unknown origin)
# Sequence of Ribosomal protein S6 kinase alpha-3 (P51812 whole entry): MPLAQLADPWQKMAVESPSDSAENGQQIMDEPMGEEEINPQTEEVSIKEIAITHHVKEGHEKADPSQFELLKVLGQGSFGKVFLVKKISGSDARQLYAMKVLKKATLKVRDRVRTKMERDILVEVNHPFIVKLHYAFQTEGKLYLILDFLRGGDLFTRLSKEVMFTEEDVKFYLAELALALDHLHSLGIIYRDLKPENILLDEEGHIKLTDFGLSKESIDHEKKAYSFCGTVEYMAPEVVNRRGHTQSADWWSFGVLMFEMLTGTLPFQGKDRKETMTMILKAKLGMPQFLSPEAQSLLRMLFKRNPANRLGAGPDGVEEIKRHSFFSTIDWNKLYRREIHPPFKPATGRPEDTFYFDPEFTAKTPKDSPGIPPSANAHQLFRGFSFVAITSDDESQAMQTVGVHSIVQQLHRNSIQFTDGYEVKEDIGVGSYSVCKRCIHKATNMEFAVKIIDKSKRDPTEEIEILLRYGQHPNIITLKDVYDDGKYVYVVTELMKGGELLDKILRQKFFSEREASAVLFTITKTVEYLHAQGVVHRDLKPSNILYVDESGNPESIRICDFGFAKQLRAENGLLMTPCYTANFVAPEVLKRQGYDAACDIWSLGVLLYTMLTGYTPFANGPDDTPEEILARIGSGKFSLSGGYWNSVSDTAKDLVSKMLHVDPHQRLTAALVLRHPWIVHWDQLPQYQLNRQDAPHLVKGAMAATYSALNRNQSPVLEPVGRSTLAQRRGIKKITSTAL
# [8] = biological target: SRSF protein kinase 2 (Homo sapiens, UniProt P78362); assay: Inhibition of SRPK2 (unknown origin)
# Sequence of SRSF protein kinase 2 (P78362 whole entry): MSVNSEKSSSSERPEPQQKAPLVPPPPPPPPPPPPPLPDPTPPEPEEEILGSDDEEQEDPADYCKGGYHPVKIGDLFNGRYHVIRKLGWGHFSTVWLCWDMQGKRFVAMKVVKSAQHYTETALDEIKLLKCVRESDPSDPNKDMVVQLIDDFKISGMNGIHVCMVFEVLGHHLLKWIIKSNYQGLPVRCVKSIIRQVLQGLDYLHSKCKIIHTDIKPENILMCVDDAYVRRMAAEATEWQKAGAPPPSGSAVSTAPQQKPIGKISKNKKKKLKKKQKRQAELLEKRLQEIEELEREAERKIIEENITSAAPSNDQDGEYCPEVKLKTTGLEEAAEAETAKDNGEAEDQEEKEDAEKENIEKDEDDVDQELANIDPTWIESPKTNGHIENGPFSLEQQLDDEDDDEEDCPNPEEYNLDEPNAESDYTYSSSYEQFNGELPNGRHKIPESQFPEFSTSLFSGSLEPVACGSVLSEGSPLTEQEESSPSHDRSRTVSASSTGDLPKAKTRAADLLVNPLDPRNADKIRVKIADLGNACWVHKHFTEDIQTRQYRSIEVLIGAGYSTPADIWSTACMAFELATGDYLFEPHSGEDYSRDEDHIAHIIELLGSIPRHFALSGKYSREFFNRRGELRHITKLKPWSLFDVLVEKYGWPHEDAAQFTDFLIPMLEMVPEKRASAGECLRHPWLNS
# [9] = Clearance in dog at 1.00 mg/kg, iv administered as single dose; type: ADME, organism-based, Canis lupus familiaris; details: in vivo
# [10] = Drug concentration in mouse brain at 300 ppm administered as rodent chow for 14 days; type: ADME, tissue-based; details: route po, time 14 day, read-out: Ct
# [11] = system: Mus musculus; assay: Antialzheimer activity in 5XFAD mouse assessed as microglial elimination at 1200 ppm administered as rodent chow for 24 weeks relative to control; type: functional; details: route po
# [12] = Toxicity in wildtype mouse assessed as time spent in closed arm at 1200 ppm administered as rodent chow for 10 to 24 weeks by Elevated plus maze test (reference value: 73.3 to 220.6 sec); details: in vivo, po, time 10-24 weeks
# [13] = system: Mus musculus; assay: Antialzheimer activity in 5XFAD mouse assessed as microglial elimination in thalamus by measuring reduction in Thio-S positive plaques at 1200 ppm administered as rodent chow for 14 weeks by Thio-S staining based confocal microscopic analysis; type: functional, organism-based; details: route po
# [14] = biological target: T1, Macrophage colony-stimulating factor 1 receptor (Mus musculus) (UniProt P09581); assay: In vivo inhibition of CSF1R in wildtype mouse assessed as iron reactivity by measuring hemosiderin intensity of prussian blue staining in […] cortex at 1200 ppm administered as rodent chow starting from 1.5 months and measured after 4 months by confocal microscopic analysis (reference value: 0.362 to 5.194 a.u.); type: functional; details: route po, time 2.5 months
# T1 sequence (whole entry): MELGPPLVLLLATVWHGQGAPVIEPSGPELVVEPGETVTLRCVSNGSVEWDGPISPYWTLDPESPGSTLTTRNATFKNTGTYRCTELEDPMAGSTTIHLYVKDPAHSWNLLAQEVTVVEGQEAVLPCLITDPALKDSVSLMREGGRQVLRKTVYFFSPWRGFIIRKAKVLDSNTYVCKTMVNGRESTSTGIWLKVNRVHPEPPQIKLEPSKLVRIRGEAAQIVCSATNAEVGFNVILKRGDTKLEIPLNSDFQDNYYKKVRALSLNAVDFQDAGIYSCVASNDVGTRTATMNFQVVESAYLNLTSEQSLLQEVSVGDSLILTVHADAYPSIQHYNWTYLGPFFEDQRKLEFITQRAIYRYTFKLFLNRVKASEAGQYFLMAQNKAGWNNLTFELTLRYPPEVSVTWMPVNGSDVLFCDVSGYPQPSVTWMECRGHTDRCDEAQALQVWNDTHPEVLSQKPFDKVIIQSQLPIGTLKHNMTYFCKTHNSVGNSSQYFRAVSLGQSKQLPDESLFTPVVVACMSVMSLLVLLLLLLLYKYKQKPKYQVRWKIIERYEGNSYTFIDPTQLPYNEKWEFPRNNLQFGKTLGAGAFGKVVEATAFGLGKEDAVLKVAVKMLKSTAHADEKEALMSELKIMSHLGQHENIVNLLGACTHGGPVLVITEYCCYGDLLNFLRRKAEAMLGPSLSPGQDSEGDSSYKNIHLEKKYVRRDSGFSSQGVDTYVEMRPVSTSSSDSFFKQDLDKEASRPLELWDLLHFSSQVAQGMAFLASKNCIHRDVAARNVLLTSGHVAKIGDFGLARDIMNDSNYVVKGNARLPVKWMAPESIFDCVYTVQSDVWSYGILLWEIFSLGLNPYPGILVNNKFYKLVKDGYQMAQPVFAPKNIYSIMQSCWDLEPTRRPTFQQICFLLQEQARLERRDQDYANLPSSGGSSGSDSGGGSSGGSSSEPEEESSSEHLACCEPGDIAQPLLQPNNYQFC
# Summary of the method: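 Wild-type or 5xFAD mice fed PLX5622 (1200 ppm) in AIN-76A chow from 1.5 months of age, examined in 4- and 7-month-old cohorts. Brain sections stained with a Prussian blue kit per kit instructions to detect iron deposits (microbleeds).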
# [15] = system: Mus musculus; assay: Antialzheimer activity in 5XFAD mouse assessed as average diameter of claudin-5 blood vessels in Thio-S positive retro spinal cortex at 1200 ppm administered as rodent chow starting from 1.5 months and measured after 4 months by immunolabeling analysis; type: functional; details: route po, time 2.5 months, 1825 h
# [16] = system: Mus musculus; assay: Antialzheimer activity in 5XFAD mouse assessed as percent change in claudin-5 intensity of Thio-S negative thalamus at 1200 ppm administered as rodent chow starting from 1.5 months and measured after 4 months by immunolabeling analysis relative to control; type: functional; details: route po, time 2.5 months, 1825 h
# [17] = Effect on Csf1r RPKM gene expression in 5XFAD mouse cortex at 1200 ppm administered as rodent chow starting from 1.5 months and measured after 7 months by RNA-Seq analysis (reference value: 26.750 to 37.128 RPKM); type: functional; details: route po, time 5.5 months, 4015 h
# [18] = Effect on Siglech gene expression in wild type mouse thalamus at 1200 ppm administered as rodent chow starting from 1.5 months and measured after 7 months by RNA-Seq analysis (reference value: 2.864 to 4.605 RPKM); type: functional; details: route po, time 5.5 months, 4015 h
# [19] = Effect on Rtn4r gene expression in wildtype mouse hippocampus assessed as percent change in Reads Per kilo base per Million mapped reads at 1200 ppm administered as rodent chow starting from 1.5 months and measured after 7 months by RNA-Seq analysis (reference value: 88.030 to 132.504 %); type: functional; details: route po, time 5.5 months, 4015 h
# [20] = Prevention of Zfp286 gene downregulation in 5XFAD mouse hippocampus assessed as percent change in Reads Per kilo base per Million mapped reads at 1200 ppm administered as rodent chow starting from 1.5 months and measured after 7 months by RNA-Seq analysis (reference value: 71.833 to 84.581 %); type: functional; details: route po, time 5.5 months, 4015 h
# [21] = system: Mus musculus; assay: Prevention of P2ry12 gene upregulation in 5XFAD mouse hippocampus at 1200 ppm administered as rodent chow starting from 1.5 months and measured after 7 months by Nanostring analysis; type: functional, tissue-based; details: route po, time 5.5 months
# [22] = Drug concentration in wildtype mouse plasma at 600 ppm administered as rodent chow starting from 1.5 months and measured after 5 months; type: ADME, cell-free; details: route po, time 3.5 months
# Summary of the method: (§1)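 WT or 5xFAD mice were fed PLX3397 in AIN-76A chow at 600 ppm or 75 ppm from 1.5 to 5 months of age. Terminal brain and plasma drug concentrations were determined at study end.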
# [23] = Drug concentration in wildtype mouse brain at 600 ppm administered as rodent chow starting from 1.5 months and measured after 5 months; type: ADME, tissue-based; details: route po, time 3.5 months, read-out: Ct; summary of the method: as §1
smiles,measurement,setting,value
COc1ncc(F)cc1CNc1ccc(Cc2c[nH]c3ncc(C)cc23)c(F)n1 [PLX-5622],IC50,[1],0.39 µM
same,IC50,[2],> 1 µM
same,IC50,[3],> 1 µM
same,IC50,[4],> 1 µM
same,IC50,[5],> 1 µM
same,IC50,[6],> 1 µM
same,IC50,[7],> 1 µM
same,IC50,[8],> 1 µM
same,clearance,[9],3 mL/min/kg
same,concentration at 336 h,[10],963 ng/mL
same,Activity,[11],97%
same,Time,[12],90.5 s
same,Activity,[13],inactive
same,Flu intensity,[14],0.1 a.u.
same,Activity,[15],4.447 um
same,Activity,[16],91.327%
same,Activity,[17],0.984 RPKM
same,Activity,[18],0 RPKM
same,Activity,[19],89.887%
same,Activity,[20],91.857%
same,Activity,[21],Active
FC(F)(F)c1ccc(CNc2ccc(Cc3c[nH]c4ncc(Cl)cc34)cn2)cn1 [PEXIDARTINIB],concentration at 2555 h,[22],139 µM
same,concentration at 2555 h,[23],5 µM
